We go through 30 sequences from the array DNA melting data of Ke et al. (doi:10.1101/2024.01.08.574731).

A short description of data set [1]: folding enthalpy; higher = less favourable; fluorescence melt of hairpins on a sequencing array, two-state fit. To be noted: sodium 0.088 M. In a few lines:
(§1)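 Melting temperature and folding enthalpy were derived from bootstrapped two-state fits. The fitted temperatures were raised by 9.35 °C to agree with UV melts, and four replicates were combined by inverse variance. The underlying data were Cy3 fluorescence images of library hairpins, with annealed Cy3 and quencher oligos, on a sequenced MiSeq flow cell in 50 mM Na-HEPES pH 8.0, 25 mM NaCl, taken in 2.5 °C steps up to 60 °C, normalised to pre-quench Cy3 and to control constructs.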

The nature of data set [2]: melting temperature; fluorescence melt of hairpins on a sequencing array, two-state fit, raised by 9.35 °C to match UV melts. The note with it: sodium 0.088 M. In a few lines:
as §1

In the case of GATCCGTTGGCGGATC ((((((....)))))), in data set [1], the folding enthalpy is -36.5 kcal/mol. Also, the Tm in data set [2] came out at 59.6 °C.
Consider GATCAGGGCCTGATC ((((((...)))))), for which the folding enthalpy in data set [1] is -68.2 kcal/mol. The Tm in data set [2] is 53 °C.
As for GCCGGCGAAAGCCGTGGC ((((((....)))..))), in data set [1], the folding enthalpy was -13.1 kcal/mol. In addition, the Tm in data set [2] was 58.4 °C.
Take GCGGGGGGAAACTCCCGC (((((.(....).))))): the folding enthalpy in data set [1] was -33.8 kcal/mol. Besides, the Tm in data set [2] came to 68.4 °C.
On to GTGCTAGGAAACTAGCGC (.(((((....))))).), for which the folding enthalpy in data set [1] is -39.6 kcal/mol. Also, in data set [2], the Tm came out at 53.5 °C.
Regarding GGTACGCGAAAGCGAACC (((.(((....))).))), the folding enthalpy in data set [1] is -24.8 kcal/mol. Moreover, the Tm in data set [2] stood at 58 °C.
In the case of GGGGGAGAAATCCCCC ((((((....)))))), in data set [1], the folding enthalpy was -29.9 kcal/mol. For the same sequence, the Tm in data set [2] was determined as 65.5 °C.
Regarding GCGACCTCGAAAGAGCGC (((..(((....)))))), the folding enthalpy in data set [1] is -31.1 kcal/mol. Moreover, the Tm in data set [2] amounted to 49.1 °C.
Consider GATCAATTTCTTGATC ((((((....)))))), for which the folding enthalpy in data set [1] was -39.3 kcal/mol. Besides, the Tm in data set [2] turned out to be 43.3 °C.
With GGTCGCCGAAAGGCCACC (((.(((....))).))), the folding enthalpy in data set [1] was -15.7 kcal/mol. In addition, the Tm in data set [2] worked out at 48.1 °C.
In the same order, the values of GATCCTAGCAGGATC ((((((...)))))) are -37 kcal/mol and 55.9 °C.
For GATCTCGATCGAGATC ((((((....)))))), the folding enthalpy in data set [1] was -48.5 kcal/mol. Besides, the Tm in data set [2] worked out at 56.9 °C.
As for GCCTGGCGAAAGCCTCGC ((..(((....)))..)), the folding enthalpy in data set [1] was -9.28 kcal/mol. In addition, the Tm in data set [2] came out at 45.3 °C.
On to GGAGACGAAAGTCGCTCC ((((((....)))..))), for which the folding enthalpy in data set [1] was -13 kcal/mol. In addition, the Tm in data set [2] was 42.4 °C.
As to GGCTGCGGAAACGTGGCC (((..((....))..))), in data set [1], the folding enthalpy is -45.6 kcal/mol. In data set [2], the Tm came to 56.5 °C.
In the same order, the values of GGAAGTGGAAACGCTTCC (((((.(....).))))) are -41.7 kcal/mol and 50.8 °C.
With GCTTTGGGAAACCAAAGC (((((((....))))))), the folding enthalpy in data set [1] was -47.1 kcal/mol. Moreover, in data set [2], the Tm is 65 °C.
Taken in the same sequence, the figures for GCTCTTGGAAACAAGAGC (((((((....))))))) were -37.2 kcal/mol and 63.2 °C.
In the same order, the values of GGTACGGGAAACTGTACC (((((.(....).))))) are -34.3 kcal/mol and 50.9 °C.
Turning to GGCGTAGGAAACTACACC ((.((((....)))).)), in data set [1], the folding enthalpy was -29.1 kcal/mol. Besides, the Tm in data set [2] stood at 44.4 °C.
In the same order, the values of GGAATTGGAAACGATTCC (((((.(....).))))) are -34.4 kcal/mol and 45.6 °C.
With GATCCATCGATGGATC ((((((....)))))), the folding enthalpy in data set [1] is -47.8 kcal/mol. Besides, in data set [2], the Tm came to 55.2 °C.
GTGACGCGAAAGCGCCAC (((.(((....))).))): the folding enthalpy in data set [1] was -33.9 kcal/mol. The Tm in data set [2] was determined as 68 °C.
GGCCACACGAAAGTGGCC (((..(((....)))))): in data set [1], the folding enthalpy was -39.1 kcal/mol. Moreover, the Tm in data set [2] is 67.5 °C.
Turning to GCCATCGAAAGATAAGGC ((((((....)))..))), in data set [1], the folding enthalpy was -23.5 kcal/mol. Besides, the Tm in data set [2] turned out to be 44.8 °C.
On to GGAGTAGGAAACTGCTCC ((((.((....)).)))), for which the folding enthalpy in data set [1] is -28.5 kcal/mol. In data set [2], the Tm stood at 51.4 °C.
For the sequence GGCTCTCGAAAGAGGGCC (((.(((....))).))), in data set [1], the folding enthalpy was -39.3 kcal/mol. For the same sequence, the Tm in data set [2] was 64.7 °C.
With GTTCACGAAAGTGACAAC ((((((....)))..))), the folding enthalpy in data set [1] is -10.1 kcal/mol. For the same sequence, in data set [2], the Tm amounted to 35.3 °C.
In the case of GATCCTCATTAGGATC ((((((....)))))), the folding enthalpy in data set [1] was -33.8 kcal/mol. In addition, the Tm in data set [2] is 51.1 °C.
In the same order, the values of GAAAAGCCGAAAGGCTTC (((..(((....)))))) are -7.3 kcal/mol and 36.8 °C.
